Activity calls are given as the source filed them. The calls are words filed in the database; no cut-off is given here.
Key:
[1] = system: Mus musculus; experiment: Anticonvulsant activity in F1 albino mouse assessed as protection against maximal electroshock-induced seizures at 300 mg/kg, ip after 0.25 hrs; assay type: functional, organism-based; design: dose 300 mg/kg
Outline: (§1)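 Male albino F-1 mice (18–25 g), groups of 1–5 (rotorod 2–8). Compound given ip as a suspension in 0.5% methylcellulose at 30, 100 and 300 mg/kg. Seizures by maximal electroshock or subcutaneous pentylenetetrazole; neurotoxicity by rotorod. Read at 0.5 and 4 h, with some at 0.25, 1 and 2 h. Value is the minimum active dose, with protected (or toxic)/tested animals.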

[2] = system: Mus musculus; experiment: Anticonvulsant activity in F1 albino mouse assessed as protection against maximal electroshock-induced seizures at 300 mg/kg, ip after 0.5 hrs; assay type: functional, organism-based; design: dose 300 mg/kg; outline: as §1
[3] = system: Mus musculus; experiment: Anticonvulsant activity in F1 albino mouse assessed as protection against maximal electroshock-induced seizures at 300 mg/kg, ip after 1 hr; assay type: functional, organism-based; design: dose 300 mg/kg; outline: as §1
[4] = system: Mus musculus; experiment: Anticonvulsant activity in F1 albino mouse assessed as protection against maximal electroshock-induced seizures at 300 mg/kg, ip after 4 hrs; assay type: functional, organism-based; design: dose 300 mg/kg; outline: as §1
[5] = system: Mus musculus; experiment: Anticonvulsant activity in F1 albino mouse assessed as protection against subcutaneous pentylenetetrazole-induced seizures at 300 mg/kg, ip after 0.25 hrs; assay type: functional, organism-based; design: dose 300 mg/kg; outline: as §1
[6] = system: Mus musculus; experiment: Anticonvulsant activity in F1 albino mouse assessed as protection against subcutaneous pentylenetetrazole-induced seizures at 300 mg/kg, ip after 0.5 hrs; assay type: functional, organism-based; design: dose 300 mg/kg; outline: as §1
[7] = system: Mus musculus; experiment: Anticonvulsant activity in F1 albino mouse assessed as protection against subcutaneous pentylenetetrazole-induced seizures at 300 mg/kg, ip after 1 hr; assay type: functional, organism-based; design: dose 300 mg/kg; outline: as §1
[8] = system: Mus musculus; experiment: Anticonvulsant activity in F1 albino mouse assessed as protection against subcutaneous pentylenetetrazole-induced seizures at 300 mg/kg, ip after 4 hrs; assay type: functional, organism-based; design: dose 300 mg/kg; outline: as §1
[9] = system: Mus musculus; experiment: Neurotoxicity in F1 albino mouse assessed as minimal motor impairment at 300 mg/kg, ip after 0.25 hrs by rotorod test; assay type: toxicity, organism-based; design: dose 300 mg/kg, route intraperitoneal; settings: in vivo; outline: as §1
[10] = system: Mus musculus; experiment: Neurotoxicity in F1 albino mouse assessed as minimal motor impairment at 100 mg/kg, ip after 0.5 hrs by rotorod test; assay type: toxicity, organism-based; design: dose 100 mg/kg, route intraperitoneal; settings: in vivo; outline: as §1
[11] = system: Mus musculus; experiment: Neurotoxicity in F1 albino mouse assessed as minimal motor impairment at 100 mg/kg, ip after 1 hr by rotorod test; assay type: toxicity, organism-based; design: dose 100 mg/kg, route intraperitoneal; settings: in vivo; outline: as §1
[12] = system: Mus musculus; experiment: Neurotoxicity in F1 albino mouse assessed as minimal motor impairment at 300 mg/kg, ip after 4 hrs by rotorod test; assay type: toxicity, organism-based; design: dose 300 mg/kg, route intraperitoneal; settings: in vivo; outline: as §1
[13] = species on record: Rattus norvegicus; experiment: Selectivity ratio of Ki for adenosine A1 receptor in rat brain cortical membrane to Ki for adenosine A2A receptor in rat brain striatal membrane; assay type: cell membranes
Outline: (§2)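 Ki ratios from radioligand competition binding. Rat A1 used brain cortical membranes and rat A2A used brain striatal membranes. Human A1 and A2A used membranes of CHO cells expressing the receptors. A1 radioligand [³H]CCPA; A2A radioligand [³H]MSX-2. Potent compounds were tested at 6–7 concentrations spanning 3 orders of magnitude.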

[14] = molecular target: T1, Adenosine receptor A2a (Rattus norvegicus, UniProt P30543); experiment: Displacement of [3H]MSX-2 from adenosine A2A receptor in rat brain striatal membrane; assay type: cell membranes
T1 sequence (P30543 whole entry): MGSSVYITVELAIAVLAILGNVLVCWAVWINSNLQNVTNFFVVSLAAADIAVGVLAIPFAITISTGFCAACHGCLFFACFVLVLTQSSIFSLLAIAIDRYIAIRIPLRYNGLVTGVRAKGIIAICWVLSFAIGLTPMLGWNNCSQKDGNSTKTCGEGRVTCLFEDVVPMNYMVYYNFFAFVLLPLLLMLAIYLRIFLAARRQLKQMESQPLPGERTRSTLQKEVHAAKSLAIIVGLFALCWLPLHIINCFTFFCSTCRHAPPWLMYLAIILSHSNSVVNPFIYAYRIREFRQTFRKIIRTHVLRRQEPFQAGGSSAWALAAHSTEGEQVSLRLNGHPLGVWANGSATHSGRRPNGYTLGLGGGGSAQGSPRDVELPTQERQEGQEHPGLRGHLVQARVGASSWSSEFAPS

[15] = molecular target: T2, Adenosine receptor A1 (Rattus norvegicus, UniProt P25099); experiment: Displacement of [3H]CCPA from adenosine A1 receptor in rat brain cortical membrane; assay type: cell membranes
T2 sequence (P25099 whole entry): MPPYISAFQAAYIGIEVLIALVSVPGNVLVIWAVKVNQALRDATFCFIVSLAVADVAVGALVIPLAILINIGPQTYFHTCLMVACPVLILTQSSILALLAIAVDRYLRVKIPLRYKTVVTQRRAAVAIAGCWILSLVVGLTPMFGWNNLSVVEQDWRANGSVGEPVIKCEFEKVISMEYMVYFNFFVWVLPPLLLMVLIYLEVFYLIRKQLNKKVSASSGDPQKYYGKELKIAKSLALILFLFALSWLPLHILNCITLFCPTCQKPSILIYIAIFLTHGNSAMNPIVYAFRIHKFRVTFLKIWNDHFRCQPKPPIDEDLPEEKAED

[16] = molecular target: T3, Adenosine receptor A3 (Homo sapiens, UniProt P0DMS8); experiment: Displacement of [3H]PSB-11 from human recombinant adenosine A3 receptor expressed in CHO cells; assay type: cell-based
T3 sequence (P0DMS8 whole entry): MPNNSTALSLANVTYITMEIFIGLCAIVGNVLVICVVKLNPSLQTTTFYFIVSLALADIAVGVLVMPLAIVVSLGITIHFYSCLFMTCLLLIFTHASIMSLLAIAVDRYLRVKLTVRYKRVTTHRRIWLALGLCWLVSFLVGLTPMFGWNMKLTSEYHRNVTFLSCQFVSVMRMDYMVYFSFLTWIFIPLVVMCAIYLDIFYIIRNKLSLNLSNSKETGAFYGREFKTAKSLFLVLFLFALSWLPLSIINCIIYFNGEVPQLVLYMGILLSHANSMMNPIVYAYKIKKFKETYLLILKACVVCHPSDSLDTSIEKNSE

[17] = molecular target: T4, Adenosine receptor A3 (Homo sapiens) (UniProt P0DMS8); experiment: Displacement of [3H]PSB-11 from human recombinant adenosine A3 receptor expressed in CHO cells at 10 uM; assay type: cell-based
T4 sequence (whole entry): T3 sequence (P0DMS8 whole entry)
Outline: (§3)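 CHO cell membranes expressing the human receptor. Radioligands: A1 [3H]CCPA; A2B [3H]ZM241385 or [3H]PSB-603; A3 [3H]PSB-11. […] Potent compounds run at 6–7 concentrations spanning 3 orders of magnitude; Ki ± SEM.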

[18] = molecular target: T1, Adenosine receptor A2a; experiment: Displacement of [3H]MSX-2 from rat adenosine A2A receptor
[19] = molecular target: T1, Adenosine receptor A2a; experiment: Displacement of [3H]MSX-2 from rat adenosine A2A receptor in presence of 100 mM NaCl
[20] = molecular target: Adenosine receptor A2a (Homo sapiens, UniProt P29274); experiment: Antagonist activity human recombinant adenosine A2A receptor expressed in CHO cells assessed as inhibition of NECA-mediated [3H]cAMP accumulation after 15 mins by liquid scintillation counting; assay type: functional, cell-based
Adenosine receptor A2a (Homo sapiens, UniProt P29274), sequence (P29274 whole entry): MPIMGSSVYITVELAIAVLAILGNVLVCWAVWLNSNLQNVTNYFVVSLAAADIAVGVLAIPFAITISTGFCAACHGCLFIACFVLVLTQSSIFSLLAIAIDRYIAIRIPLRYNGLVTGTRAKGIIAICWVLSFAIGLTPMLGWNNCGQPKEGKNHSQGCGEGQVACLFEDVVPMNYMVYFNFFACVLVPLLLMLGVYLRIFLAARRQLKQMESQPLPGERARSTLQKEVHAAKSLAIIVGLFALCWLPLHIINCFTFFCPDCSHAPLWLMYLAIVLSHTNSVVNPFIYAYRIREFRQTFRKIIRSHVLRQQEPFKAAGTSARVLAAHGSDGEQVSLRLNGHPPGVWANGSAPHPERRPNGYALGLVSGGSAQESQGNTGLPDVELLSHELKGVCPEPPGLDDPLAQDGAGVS
Outline: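 Stably transfected CHO cells (human A2A), 200,000 cells/well, washed and preincubated 2 h at 37 °C in HBSS (pH 7.3) with 1 U/ml adenosine deaminase. Ro20-1724 (final 40 µM) added for 15 min. NECA dilutions ± a single test concentration in HBSS with 5% DMSO, in triplicate, for 15 min. Hot-lysis; cAMP quantified by [3H]cAMP competition against a standard curve; three separate experiments.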

[21] = system: Mus musculus; experiment: Toxicity in F1 albino mouse assessed as mortality following tonic extension at 300 mg/kg, ip after 1 hr; assay type: organism-based; design: dose 300 mg/kg, route intraperitoneal; settings: in vivo
Outline: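 Male albino F-1 mice (18–25 g) were dosed i.p. with a suspension in 0.5% methylcellulose in water at 30, 100 and 300 mg/kg. Screening used MES, subcutaneous pentylenetetrazole (ScMet) and rotorod tests, with 1–5 mice per seizure test.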

[22] = system: Mus musculus; experiment: Neurotoxicity in F1 albino mouse assessed as minimal motor impairment at 300 mg/kg, ip after 0.5 hrs by rotorod test; assay type: toxicity, organism-based; design: dose 300 mg/kg, route intraperitoneal; settings: in vivo; outline: as §1
[23] = system: Mus musculus; experiment: Neurotoxicity in F1 albino mouse assessed as minimal motor impairment at 300 mg/kg, ip after 1 hr by rotorod test; assay type: toxicity, organism-based; design: dose 300 mg/kg, route intraperitoneal; settings: in vivo; outline: as §1
[24] = molecular target: T5, Adenosine receptor A2b (Homo sapiens, UniProt P29275); experiment: Displacement of [3H]ZM241385 from human adenosine A2B receptor expressed in CHO cells; assay type: cell-based
T5 sequence (P29275 whole entry): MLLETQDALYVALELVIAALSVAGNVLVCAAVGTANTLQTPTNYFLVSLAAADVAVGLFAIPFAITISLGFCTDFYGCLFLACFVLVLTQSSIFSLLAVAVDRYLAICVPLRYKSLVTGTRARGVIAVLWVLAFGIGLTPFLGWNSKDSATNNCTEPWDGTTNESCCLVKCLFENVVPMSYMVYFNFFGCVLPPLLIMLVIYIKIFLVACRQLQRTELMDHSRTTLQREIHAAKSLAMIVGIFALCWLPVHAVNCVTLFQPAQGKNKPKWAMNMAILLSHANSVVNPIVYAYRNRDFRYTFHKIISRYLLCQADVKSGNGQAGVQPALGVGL

[25] = molecular target: T6, Adenosine receptor A2b (Homo sapiens) (UniProt P29275); experiment: Displacement of [3H]ZM241385 from human adenosine A2B receptor expressed in CHO cells at 10 uM; assay type: cell-based; outline: as §3
T6 sequence (whole entry): T5 sequence (P29275 whole entry)

[26] = molecular target: T7, Adenosine receptor A1 (Homo sapiens) (UniProt P30542); experiment: Displacement of [3H]CCPA from human recombinant adenosine A1 receptor expressed in CHO cells at 10 uM; assay type: cell-based; outline: as §3
T7 sequence (whole entry): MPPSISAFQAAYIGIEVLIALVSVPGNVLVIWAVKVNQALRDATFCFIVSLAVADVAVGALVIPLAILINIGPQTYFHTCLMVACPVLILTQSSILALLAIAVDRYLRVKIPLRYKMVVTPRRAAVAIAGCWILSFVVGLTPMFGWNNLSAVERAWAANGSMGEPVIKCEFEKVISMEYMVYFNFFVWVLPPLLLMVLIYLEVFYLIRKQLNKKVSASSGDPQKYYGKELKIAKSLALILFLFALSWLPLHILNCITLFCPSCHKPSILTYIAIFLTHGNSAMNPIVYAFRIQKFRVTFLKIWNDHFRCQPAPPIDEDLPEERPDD

[27] = molecular target: T8, Adenosine receptor A1 (Homo sapiens, UniProt P30542); experiment: Displacement of [3H]CCPA from human recombinant adenosine A1 receptor expressed in CHO cells; assay type: cell-based
T8 sequence (P30542 whole entry): T7 sequence (whole entry)

[28] = molecular target: T9, Adenosine receptor A1 (Rattus norvegicus) (UniProt P25099); experiment: Displacement of [3H]CCPA from adenosine A1 receptor in rat brain cortical membrane at 25 uM; assay type: cell membranes
T9 sequence (whole entry): T2 sequence (P25099 whole entry)

[29] = system: CHO; experiment: Selectivity ratio of Ki for human recombinant adenosine A2A receptor expressed in CHO cells to Ki for adenosine A2A receptor in rat brain striatal membrane; assay type: cell-based; outline: as §2

Compound	Activity [1]	Activity [2]	Activity [3]	Activity [4]	Activity [5]	Activity [6]	Activity [8]	Activity [9]	Activity [12]	Ratio Ki [13]	Ki [15] [nM]	further results
Cn1c(=O)c2c(nc3n2CCCCN3CCC2=CCCCC2)n(C)c1=O	inactive	inactive	inactive	inactive	inactive	inactive	inactive	Non-toxic	Non-toxic	1	1660	Activity [7]: inactive; Activity [10]: Non-toxic; Activity [11]: Non-toxic; Ki [14]: 1170 nM
CC1CCC(N2CCCn3c2nc2c3c(=O)n(C)c(=O)n2C)CC1 (mixture of isomers)	inactive	inactive	inactive	inactive	inactive	Active	inactive	Non-toxic	Non-toxic	> 100	≥ 25000	Ki [16]: > 10 µM; inhibition [17]: 16%; IC50 [18]: 263 nM; IC50 [19]: 251 nM; Kb [20]: 644 nM; Activity [21]: Toxic; Activity [22]: Non-toxic; Activity [23]: Non-toxic; Ki [24]: > 10 µM; inhibition [25]: 16%; inhibition [26]: 28%; Ki [27]: > 10 µM; inhibition [28]: 38%; Ratio Ki [29]: 3

Reference: ChEMBL document CHEMBL2150901, “Synthesis and biological activity of tricyclic cycloalkylimidazo-, pyrimido- and diazepinopurinediones” (Eur J Med Chem, 2011)
